Data taken from ChEMBL document CHEMBL1126801, “Synthesis and antiviral activity of 2'-substituted 9-[2-(phosphonomethoxy)ethyl]guanine analogues” (J Med Chem, 1993).

Legend:
[1] = Toxic concentration, in CEM cells estimated by the XTT assay; assay type: toxicity, cell-based; conditions: human, CCRF-CEM (CEM) cells; read-out: TC50 (the source's name)
[2] = Tested in vitro against HSV 2 from Wi-38 cells; assay type: organism-based; conditions: human alphaherpesvirus 2, WI-38 cells; read-out: TC50 (the source's name)
[3] = tested on: Human immunodeficiency virus 1; experiment: Tested in vitro against human immunodeficiency virus (HIV) infected CEM cells using XTT assay (HIV-HRF strain); NA = not active at 100 uM; assay type: functional, organism-based; conditions: ccrf-cem
In short: (§1)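 Anti-HIV XTT assay in HIV-infected CEM cells, using the LAV-BRU or HIV-HRF strain as the line names. The value is the 50% inhibitory concentration. The top concentration tested was 100 μM, and inactivity there is scored NA.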

Human alphaherpesvirus 2 [4] = experiment: Tested in vitro against HSV 2 from WI-38 cells; NA= not active at 100 uM; assay type: functional, organism-based
Human betaherpesvirus 5 [5] = experiment: Tested in vitro against HCMV from WI-38 cells; NA= not active at 100 uM; assay type: functional, organism-based
[6] = Tested in vitro against HCMV from WI-38 cells; assay type: organism-based; conditions: human betaherpesvirus 5, WI-38 cells; read-out: TC50 (the source's name)
[7] = (§2) Tested in vitro against HSV 2 G strain in vero cells; assay type: organism-based; conditions: human alphaherpesvirus 2, Vero cells; read-out: TC50 (the source's name)
[8] = (§3) Tested in vitro against HCMV AD-169 strain in MRC-5 cells; assay type: ADME, organism-based, MRC5; conditions: human betaherpesvirus 5, MRC-5 cells; read-out: TC50 (the source's name)
Human alphaherpesvirus 2 [9] = experiment: Tested in vitro against HSV 2 G strain in vero cells; NA= not active at 100 uM; assay type: functional, organism-based
In short: (§4)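 Plaque reduction assay against HSV-2 strain G in Vero cells, giving a 50% inhibitory concentration. The top concentration tested was 100 μM, and inactivity there is scored NA.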

Human betaherpesvirus 5 [10] = experiment: as §3; assay type: functional, organism-based; conditions: Human betaherpesvirus 5, MRC5
In short: (§5)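 Plaque reduction assay against HCMV strain AD-169 in MRC-5 cells, giving a 50% inhibitory concentration. The top concentration tested was 100 μM, and inactivity there is scored NA.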

[11] = tested on: Human immunodeficiency virus 1; experiment: Tested in vitro against human immunodeficiency virus (HIV) infected CEM cells using XTT assay (LAV-BRU strain); NA = not active at 100 uM; assay type: functional, organism-based; conditions: ccrf-cem; in short: as §1
Human betaherpesvirus 5 [12] = experiment: Tested in vitro against HCMV AD-169 strain in MRC-5 cells; NA= not active at 100 uM; assay type: functional, organism-based; conditions: mrc5; in short: as §5
CCRF-CEM = experiment: Cell growth toxicity against CEM cells after treatment with compound for 72 hours; assay type: functional; conditions: Homo sapiens
In short: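 Cytotoxicity in CEM cells: cells counted after 72 h drug exposure; the value is the concentration giving 50% cell growth toxicity.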

[13] = Ratio between TC50 against human immunodeficiency virus infected CEM cells and IC50 against CEM cells; assay type: functional, CCRF-CEM
In short: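 Selectivity index is TC50 divided by IC50. TC50 is the 50% toxic concentration from the XTT assay in CEM cells. IC50 is the 50% inhibitory concentration from the XTT assay in HIV-infected CEM cells.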

Human betaherpesvirus 5 [14] = experiment: Tested in vitro against HCMV from WI-38 cells; NA= not active at 100 uM as determined in WI-38 cells; assay type: functional, organism-based
[15] = tested on: Human immunodeficiency virus 1; experiment: Tested in vitro against human immunodeficiency virus (HIV) infected CEM cells using XTT assay (HIV-HRF strain); assay type: functional, organism-based; conditions: Human immunodeficiency virus 1, CCRF-CEM; in short: as §1
[16] = Tested in vitro against HSV 2 from WI-38 cells; assay type: organism-based; conditions: human alphaherpesvirus 2, WI-38 cells; read-out: TC50 (the source's name)
[17] = tested on: Human immunodeficiency virus 1; experiment: Tested in vitro against human immunodeficiency virus (HIV) infected CEM cells using XTT assay (LAV-BRU strain); assay type: functional, organism-based; conditions: Human immunodeficiency virus 1, CCRF-CEM; in short: as §1
Human alphaherpesvirus 2 [18] = experiment: as §2; assay type: functional, organism-based; conditions: Human alphaherpesvirus 2, Vero; in short: as §4
Human alphaherpesvirus 2 [19] = experiment: as §2; assay type: functional, organism-based, herpes simplex virus; conditions: Human alphaherpesvirus 2, Vero; in short: as §4

Row | Compound | CC50 [1] | CC50 [7] | CC50 [8] | IC50 (Human alphaherpesvirus 2 [9]) | IC50 (Human betaherpesvirus 5 [10]) | CC50 (CCRF-CEM) | Selectivity index [13] | IC50 [17] | further results
1 | Nc1nc(O)c2ncn(C[C@H](OCP(=O)(O)O)C3CC3)c2n1 | > 1000 µM |  |  |  |  |  |  |  | CC50 [2]: > 300 µM; IC50 [3]: Not Active; IC50 (Human alphaherpesvirus 2 [4]): Not Active; IC50 (Human betaherpesvirus 5 [5]): Not Active; CC50 [6]: > 300 µM
2 | Nc1nc(O)c2ncn(C[C@H](CCO)OCP(=O)(O)O)c2n1 | > 500 µM | 300 µM | > 300 µM | Not Active | 162 µM |  |  |  | IC50 [11]: Not Active
3 | [N-]=[N+]=NCC[C@@H](Cn1cnc2c(O)nc(N)nc21)OCP(=O)(O)O | > 500 µM | 300 µM | 300 µM | Not Active |  |  |  |  | IC50 [11]: Not Active; IC50 (Human betaherpesvirus 5 [12]): Not Active
4 | C=C[C@H](Cn1cnc2c(O)nc(N)nc21)OCP(=O)(O)O | > 1000 µM |  |  |  |  | > 1590 µM | >77 |  | IC50 (Human betaherpesvirus 5 [14]): Not Active; IC50 [15]: 13 µM; CC50 [6]: > 300 µM
5 | CC[C@@H](Cn1cnc2c(O)nc(N)nc21)OCP(=O)(O)O | > 500 µM | 300 µM | 300 µM | Not Active |  |  | >2 |  | IC50 [15]: 252 µM; IC50 (Human betaherpesvirus 5 [12]): Not Active
6 | CC[C@H](Cn1cnc2c(O)nc(N)nc21)OCP(=O)(O)O | 1000 µM |  |  |  |  |  | 19 |  | IC50 (Human alphaherpesvirus 2 [4]): Not Active; CC50 [16]: > 300 µM; IC50 [15]: 54 µM; IC50 (Human betaherpesvirus 5 [5]): Not Active; CC50 [6]: > 300 µM
7 | C[C@@H](Cn1cnc2c(O)nc(N)nc21)OCP(=O)(O)O |  | > 330 µM | > 330 µM |  | 16 µM | 12 µM | 25 | 12 µM | IC50 (Human alphaherpesvirus 2 [18]): 43 µM
8 | C=C[C@@H](Cn1cnc2c(O)nc(N)nc21)OCP(=O)(O)O | > 1000 µM | 300 µM | > 300 µM | Not Active |  | > 1590 µM | >20 |  | IC50 [15]: 49 µM; IC50 (Human betaherpesvirus 5 [12]): Not Active
9 | Nc1nc(O)c2ncn(C[C@H](CCF)OCP(=O)(O)O)c2n1 | > 500 µM | 300 µM | 300 µM | Not Active |  |  |  |  | IC50 [11]: Not Active; IC50 (Human betaherpesvirus 5 [12]): Not Active
10 | Nc1nc(O)c2ncn(C[C@@H](CCO)OCP(=O)(O)O)c2n1 | > 450 µM | 300 µM |  | Not Active |  |  |  |  | IC50 [11]: Not Active
11 | C[C@H](Cn1cnc2c(O)nc(N)nc21)OCP(=O)(O)O | > 500 µM | > 330 µM | > 330 µM |  | 16 µM | 180 µM | >500 | 1 µM | IC50 (Human alphaherpesvirus 2 [18]): 82 µM
12 | Nc1nc(O)c2ncn(C[C@@H](OCP(=O)(O)O)C3CC3)c2n1 | 91 µM | 300 µM |  | Not Active |  |  |  |  | IC50 [3]: Not Active
13 | Nc1nc(O)c2ncn(CC(CF)OCP(=O)(O)O)c2n1 (single isomer, unassigned; form 1) | > 500 µM | > 310 µM | > 310 µM |  | 136 µM | 427 µM | > 63 | 8 µM | 
14 | Nc1nc2c(ncn2CC(CO)OCP(=O)(O)O)c(=O)[nH]1 (single isomer, unassigned; form 1) | > 500 µM | > 310 µM | > 310 µM |  | 1.6 µM |  | > 1 | 500 µM | IC50 (Human alphaherpesvirus 2 [19]): 97 µM
15 | Nc1nc(O)c2ncn(CC(CCl)OCP(=O)(O)O)c2n1 (single isomer, unassigned; form 1) | > 500 µM | > 300 µM | > 300 µM | Not Active | 51 µM | 870 µM | > 11 | 45 µM | 
16 | [N-]=[N+]=NCC(Cn1cnc2c(O)nc(N)nc21)OCP(=O)(O)O (single isomer, unassigned; form 1) | > 1000 µM | > 300 µM | > 300 µM | Not Active | 33 µM | > 1400 µM | > 200 |  | IC50 [15]: 5 µM
17 | [N-]=[N+]=NCC(Cn1cnc2c(O)nc(N)nc21)OCP(=O)(O)O (single isomer, unassigned; form 2) | > 1000 µM | > 300 µM | > 300 µM | Not Active | 15 µM | 134 µM | > 20 |  | IC50 [15]: 51 µM
18 | Nc1nc(O)c2ncn(CC(CCl)OCP(=O)(O)O)c2n1 (single isomer, unassigned; form 2) | > 500 µM | 300 µM | 300 µM | Not Active | 112 µM | > 1500 µM | > 10 | 50 µM | 
19 | Nc1nc(O)c2ncn(CC(CO)OCP(=O)(O)O)c2n1 (single isomer, unassigned; form 2) |  | > 310 µM | > 310 µM |  | 0.8 µM |  | < 1 | > 500 µM | IC50 (Human alphaherpesvirus 2 [18]): 99 µM
20 | Nc1nc(O)c2ncn(CC(CF)OCP(=O)(O)O)c2n1 (single isomer, unassigned; form 2) | > 500 µM | > 310 µM | > 310 µM |  | 150 µM | 93 µM | > 71 | 7 µM | 
21 | Nc1nc2c(ncn2CCOCP(=O)(O)O)c(=O)[nH]1 [GS-438] |  | 17 µM | 30 µM |  | 0.09 µM | 0.2 µM | 75 | 0.2 µM | IC50 (Human alphaherpesvirus 2 [18]): 1.1 µM
